Laboratory results from PMC4495401 (Genes & Development, 2015).
Numbering of substitutions follows the chain as printed. “Also recorded” adds a separate entry of the source.

Columns and labels:
SIRT5 = settings: fluorogenic Fluor-de-Lys (FdL) peptide substrate; ref Gertz et al. 2012; cited from earlier work
p53-AMC peptide = assay: ITC, resveratrol to p53-AMC peptide; assay type: binding; settings: 25°C
SIRT1 Q222A/N226A mutant = biological target: T1, SIRT1 Q222A/N226A mutant (Homo sapiens, UniProt Q96EB6, C253S/C268S/C501S/C502S/DEL513-640/N226A/Q222A); assay: Enzyme-coupled deacetylation assay, SIRT1 Q222A/N226A; assay type: biochemical; settings: p53-AMC 100 μM, 0.2 mM resveratrol, PBS pH 7.4, 37°C
T1 sequence (Q96EB6 with tags, fused parts or gaps Q222A/N226A/C253S/C268S/C501S/C502S/DEL513-640 limits assumed): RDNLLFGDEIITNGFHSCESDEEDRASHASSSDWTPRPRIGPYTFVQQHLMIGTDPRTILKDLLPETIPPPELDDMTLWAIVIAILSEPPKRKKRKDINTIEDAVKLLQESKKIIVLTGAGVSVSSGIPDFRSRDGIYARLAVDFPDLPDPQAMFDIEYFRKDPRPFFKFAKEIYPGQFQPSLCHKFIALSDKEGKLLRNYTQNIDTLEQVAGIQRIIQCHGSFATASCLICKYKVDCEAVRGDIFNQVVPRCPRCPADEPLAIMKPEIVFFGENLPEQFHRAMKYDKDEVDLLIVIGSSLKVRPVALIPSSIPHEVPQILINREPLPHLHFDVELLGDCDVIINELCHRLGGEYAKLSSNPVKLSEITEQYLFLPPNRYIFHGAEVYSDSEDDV
How it was run: (§1)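 Mutants are made in the SIRT1-143CS background. Continuous coupled assay in PBS pH 7.4: 2 mM NAD, 100 μM p53-AMC, ±0.2 mM resveratrol, 0.2 mM NADH, 3.3 mM α-ketoglutarate, 1 μM PncA, 3 U glutamate dehydrogenase, 1 mM DTT, 2% DMSO. Pre-equilibrated 5–10 min at 37°C without NAD, then started with NAD. A340 followed 15 min, minus no-NAD background. Rate taken from the linear portion, three repeats.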

SIRT1 R446A mutant = biological target: T2, SIRT1 R446A mutant (Homo sapiens, UniProt Q96EB6, C253S/C268S/C501S/C502S/DEL513-640/R446A); assay: Enzyme-coupled deacetylation assay, SIRT1 R446A; assay type: biochemical; settings: p53-AMC 100 μM, 0.2 mM resveratrol, PBS pH 7.4, 37°C
T2 sequence (Q96EB6 with tags, fused parts or gaps C253S/C268S/R446A/C501S/C502S/DEL513-640 limits assumed): T1 sequence (Q96EB6 with tags, fused parts or gaps Q222A/N226A/C253S/C268S/C501S/C502S/DEL513-640 limits assumed) with A80Q, A84N, R304A
How it was run: as §1

[1] = biological target: T3, SIRT1-143CS (C253S, C268S, C501S, C502S) (Homo sapiens, UniProt Q96EB6, C253S/C268S/C501S/C502S/DEL513-640); assay: ITC peptide binding, SIRT1-143CS; settings: 25°C, 0.5 mM resveratrol
T3 sequence (Q96EB6 with tags, fused parts or gaps C253S/C268S/C501S/C502S/DEL513-640 limits assumed): T1 sequence (Q96EB6 with tags, fused parts or gaps Q222A/N226A/C253S/C268S/C501S/C502S/DEL513-640 limits assumed) with A80Q, A84N
How it was run: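 p53-AMC peptide ([acR]HK[Kac]-AMC) at 1.5 mM was titrated into 0.1 mM SIRT1 protein at 25°C with 600 rpm stirring. The run used 20 injections, a 0.5 μL first drop that was not used, 2 μL drops thereafter and 2 min intervals. Titrant and protein were both in 20 mM HEPES pH 7.5, 150 mM NaCl, 10% glycerol, with or without 0.5 mM resveratrol. Buffer-only titrant heat was subtracted, and KD came from a one-site fit.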

[2] = biological target: SIRT1 NTD (isolated protein domain); assay: ITC, resveratrol to isolated SIRT1 NTD; assay type: binding, human; settings: 25°C
SIRT3 = settings: fluorogenic Fluor-de-Lys (FdL) peptide substrate; ref Gertz et al. 2012; cited from earlier work
SIRT1-143 = assay: Enzyme-coupled deacetylation assay, SIRT1-143; assay type: biochemical, human; settings: p53-AMC substrate, 0.5 mM resveratrol (Fig. 1B)
How it was run: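 Purified tag-free SIRT1 fragments (his-sumo tag removed after Ni-IDA, then size exclusion) in the continuous nicotinamidase/glutamate dehydrogenase-coupled assay. NADH oxidation was read at 340 nm using an extinction coefficient of 6.22 mM−1 cm−1. Reactions at 37°C in PBS pH 7.4, started with NAD, with and without resveratrol. Background from no-NAD controls was subtracted.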

SIRT1 E230K mutant = biological target: T4, SIRT1 E230K mutant (Homo sapiens, UniProt Q96EB6, C253S/C268S/C501S/C502S/DEL513-640/E230K); assay: Enzyme-coupled deacetylation assay, SIRT1 E230K; assay type: biochemical; settings: p53-AMC 100 μM, 0.2 mM resveratrol, PBS pH 7.4, 37°C
T4 sequence (Q96EB6 with tags, fused parts or gaps E230K/C253S/C268S/C501S/C502S/DEL513-640 limits assumed): T1 sequence (Q96EB6 with tags, fused parts or gaps Q222A/N226A/C253S/C268S/C501S/C502S/DEL513-640 limits assumed) with A80Q, A84N, E88K
How it was run: as §1

[3] = system: fluorophore-attached p53 peptides; settings: ref Borra et al. 2005; Pacholec et al. 2010; cited from earlier work
SIRT1-143CS = biological target: T5, SIRT1-143CS (Homo sapiens, UniProt Q96EB6, C253S/C268S/C501S/C502S/DEL513-640); assay type: biochemical; settings: 0.2 mM resveratrol, PBS pH 7.4, 37°C
T5 sequence (Q96EB6 with tags, fused parts or gaps C253S/C268S/C501S/C502S/DEL513-640 limits assumed): T1 sequence (Q96EB6 with tags, fused parts or gaps Q222A/N226A/C253S/C268S/C501S/C502S/DEL513-640 limits assumed) with A80Q, A84N

SIRT1 E230A mutant = biological target: T6, SIRT1 E230A mutant (Homo sapiens, UniProt Q96EB6, C253S/C268S/C501S/C502S/DEL513-640/E230A); assay: Enzyme-coupled deacetylation assay, SIRT1 E230A; assay type: biochemical; settings: p53-AMC 100 μM, 0.2 mM resveratrol, PBS pH 7.4, 37°C
T6 sequence (Q96EB6 with tags, fused parts or gaps E230A/C253S/C268S/C501S/C502S/DEL513-640 limits assumed): T1 sequence (Q96EB6 with tags, fused parts or gaps Q222A/N226A/C253S/C268S/C501S/C502S/DEL513-640 limits assumed) with A80Q, A84N, E88A
How it was run: as §1

## Oc1ccc(/C=C/c2cc(O)cc(O)c2)cc1 [resveratrol]
SIRT5
  effect on SIRT5 activity: stimulate the activity of SIRT5
p53-AMC peptide
  binding affinity between resveratrol and the p53-AMC peptide: too weak to be reliably quantitated
SIRT1 Q222A/N226A mutant
  response to the addition of resveratrol: conspicuous level of reduction in response to the addition of resveratrol
SIRT1 R446A mutant
  level of resveratrol stimulation: level of resveratrol stimulation similar to that of the E230K mutant
[1]
  effect of resveratrol on binding between SIRT1 and the p53-AMC peptide: increased the binding between SIRT1 and the p53-AMC peptide
[2]
  binding affinity between resveratrol and the SIRT1 NTD: too weak to be reliably quantitated
SIRT3
  effect on SIRT3 activity: inhibit SIRT3
SIRT1-143
  stimulation of deacetylase activity by resveratrol: stimulated by resveratrol in a manner similar to that of the full-length protein
SIRT1 E230K mutant
  stimulatory effect of resveratrol: significantly reduced the stimulatory effect of resveratrol
[3]
  interaction with fluorophore-attached p53 peptides: weakly
SIRT1-143CS
  effect of resveratrol on Km for the p53-AMC peptide: significantly lowered the Km value for the p53-AMC peptide; also recorded: lowered the Km value of the fluorogenic peptide
SIRT1-143CS; native peptides without fluorophore
  effect of resveratrol on Km for PGC-1α and FOXO3a peptides: less pronounced
SIRT1 E230A mutant
  stimulatory effect of resveratrol: significantly reduced the stimulatory effect of resveratrol
